Data: ChEMBL document CHEMBL4251745, “The Notch Inhibitors Isolated from Nerium indicum” (J Nat Prod, 2018)
Activity calls are given as the source filed them. No cut-off for these calls is given here.

How the values were obtained:
[1] = molecular target: Neurogenic locus notch homolog protein 1 (Mus musculus, UniProt Q01705); test: Inhibition of recombinant mouse N-terminal FLAG-tagged Notch1 (1704 to 2531 residues) expressed in human LS174T cells assessed as reduction in doxycycline-induced NICD expression after 12 hrs by Bright-Glo luciferase reporter gene assay; assay type: cell-based
Method in brief: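 LS174T cells stably carrying a luciferase reporter under 12× RBP-J sites (β-globin promoter), 2 × 10^4 per well. After 12 h, doxycycline 50 ng/mL for 12 h induced Notch1(1704–2531). Then dox-free medium with compound, 0.1% DMSO, 12 h at 37 °C. Read by Bright-Glo luminescence, n = 3, with parallel FMCA viability.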

[2] = molecular target: Neurogenic locus notch homolog protein 1 (Mus musculus) (UniProt Q01705); test: Inhibition of doxycycline-induced recombinant mouse N-terminal FLAG-tagged Notch1 (1704 to 2531 residues) activation expressed in human LS174T cells assessed as reduction in Hes1 level at 0.05 to 0.3 uM after 12 hrs by Western blot analysis; assay type: cell-based
Method in brief: (§1)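 LS174T Notch assay cells at 1 × 10^6 per 6 cm dish, 12 h at 37 °C, then doxycycline 50 ng/mL for 12 h to induce FLAG-Notch1(1704–2531). Switched to fresh medium with compound for 12 h. Lysates probed by western blot with anti-FLAG, anti-cleaved Notch1 (Val1744), anti-HES1 or anti-HES5, β-actin control.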

HPBALL [3] = test: Down regulation of Notch1 expression in human HPBALL cells at 0.5 uM after 12 hrs in presence of proteasome inhibitor MG132 by Western blot analysis; assay type: functional, cell-based
Method in brief: (§2)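 HPB-ALL cells at 1 × 10^6 per 6 cm dish, treated 12 h at 37 °C with compound plus proteasome inhibitor MG132 (18.5 μM). Lysates blotted on PVDF, probed for cleaved Notch1 (Val1744)/NICD with β-actin loading control, ECL detection.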

[4] = molecular target: Neurogenic locus notch homolog protein 1 (Homo sapiens) (UniProt P46531); test: Inhibition of Notch1 in human HPBALL cells assessed as reduction in HES1 expression after 72 hrs by Western blot analysis; assay type: cell-based
Method in brief: (§3)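 HPB-ALL cells at 5 × 10^5 per 6 cm dish in RPMI-1640/10% FBS containing a range of compound concentrations, 72 h at 37 °C. Lysates run on SDS-PAGE and PVDF; probed with anti-HES1 or anti-cleaved Notch1 (Val1744) for NICD, β-actin control, ECL read-out.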

HPBALL [5] = test: Effect on Notch1 mRNA expression in human HPBALL cells at 0.1 to 0.5 uM measured after 12 hrs; assay type: functional, cell-based
LS174T = test: Inhibition of doxycycline-induced Notch1 (1704 to 2531 residues) expression in human LS174T cells after 12 hrs by Western blot analysis; assay type: functional, cell-based; method in brief: as §1
HEK293 = test: Cytotoxicity against HEK293 cells after 72 hrs by fluorescence assay; assay type: cell-based; details: Homo sapiens, HEK293, 72 h
Method in brief: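 HEK293 cells at 1 × 10^4 per well in DMEM with 10% FBS and penicillin/streptomycin. Pre-incubated 24 h at 37 °C, then medium replaced with fresh medium holding a range of compound concentrations. Exposed 72 h; medium removed and proliferation read by fluorometric microculture cytotoxicity assay (FMCA).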

HPBALL [6] = test: Down regulation of Notch1 expression in human HPBALL cells at 0.5 uM after 12 hrs by Western blot analysis; assay type: functional, cell-based
[7] = molecular target: Neurogenic locus notch homolog protein 1 (Mus musculus) (UniProt Q01705); test: Inhibition of doxycycline-induced recombinant mouse N-terminal FLAG-tagged Notch1 (1704 to 2531 residues) activation expressed in human LS174T cells assessed as reduction in NCID expression after 12 hrs by Western blot analysis; assay type: cell-based; method in brief: as §1
[8] = molecular target: Neurogenic locus notch homolog protein 1 (Homo sapiens) (UniProt P46531); test: Inhibition of Notch1 in human HPBALL cells assessed as reduction in NICD expression at 0.5 uM after 12 hrs in presence of proteasome inhibitor MG132 by Western blot analysis; assay type: cell-based; method in brief: as §2
[9] = molecular target: Neurogenic locus notch homolog protein 1 (Homo sapiens) (UniProt P46531); test: Inhibition of Notch1 in human HPBALL cells assessed as reduction in NICD expression after 72 hrs by Western blot analysis; assay type: cell-based; method in brief: as §3
[10] = molecular target: Neurogenic locus notch homolog protein 1 (Homo sapiens) (UniProt P46531); test: Inhibition of Notch1 in human HPBALL cells assessed as reduction in NICD expression at 0.5 uM after 12 hrs by Western blot analysis; assay type: cell-based
HPBALL [11] = test: Cytotoxicity against human HPBALL cells after 72 hrs by alamar blue dye based fluorescence assay; assay type: functional, cell-based
Method in brief: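 HPB-ALL T-ALL cells at 1 × 10^4 per well in RPMI-1640 with 10% FBS and penicillin/streptomycin. Compound added at seeding over a concentration range; 72 h at 37 °C. AlamarBlue then added for 4 h and fluorescence read to give viability.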

[12] = molecular target: Neurogenic locus notch homolog protein 1 (Mus musculus) (UniProt Q01705); test: Inhibition of doxycycline-induced recombinant mouse N-terminal FLAG-tagged Notch1 (1704 to 2531 residues) activation expressed in human LS174T cells assessed as reduction in Hes5 level at 0.05 to 0.3 uM after 12 hrs by Western blot analysis; assay type: cell-based; method in brief: as §1
[13] = molecular target: Neurogenic locus notch homolog protein 1 (Mus musculus) (UniProt Q01705); test: Inhibition of doxycycline-induced recombinant mouse N-terminal FLAG-tagged Notch1 (1704 to 2531 residues) activation expressed in human LS174T cells assessed as reduction in NCID expression at 0.5 uM after 12 hrs in presence of proteasome inhibitor MG132 by Western blot analysis; assay type: cell-based

Sequence of Neurogenic locus notch homolog protein 1 (Homo sapiens) (P46531 whole entry): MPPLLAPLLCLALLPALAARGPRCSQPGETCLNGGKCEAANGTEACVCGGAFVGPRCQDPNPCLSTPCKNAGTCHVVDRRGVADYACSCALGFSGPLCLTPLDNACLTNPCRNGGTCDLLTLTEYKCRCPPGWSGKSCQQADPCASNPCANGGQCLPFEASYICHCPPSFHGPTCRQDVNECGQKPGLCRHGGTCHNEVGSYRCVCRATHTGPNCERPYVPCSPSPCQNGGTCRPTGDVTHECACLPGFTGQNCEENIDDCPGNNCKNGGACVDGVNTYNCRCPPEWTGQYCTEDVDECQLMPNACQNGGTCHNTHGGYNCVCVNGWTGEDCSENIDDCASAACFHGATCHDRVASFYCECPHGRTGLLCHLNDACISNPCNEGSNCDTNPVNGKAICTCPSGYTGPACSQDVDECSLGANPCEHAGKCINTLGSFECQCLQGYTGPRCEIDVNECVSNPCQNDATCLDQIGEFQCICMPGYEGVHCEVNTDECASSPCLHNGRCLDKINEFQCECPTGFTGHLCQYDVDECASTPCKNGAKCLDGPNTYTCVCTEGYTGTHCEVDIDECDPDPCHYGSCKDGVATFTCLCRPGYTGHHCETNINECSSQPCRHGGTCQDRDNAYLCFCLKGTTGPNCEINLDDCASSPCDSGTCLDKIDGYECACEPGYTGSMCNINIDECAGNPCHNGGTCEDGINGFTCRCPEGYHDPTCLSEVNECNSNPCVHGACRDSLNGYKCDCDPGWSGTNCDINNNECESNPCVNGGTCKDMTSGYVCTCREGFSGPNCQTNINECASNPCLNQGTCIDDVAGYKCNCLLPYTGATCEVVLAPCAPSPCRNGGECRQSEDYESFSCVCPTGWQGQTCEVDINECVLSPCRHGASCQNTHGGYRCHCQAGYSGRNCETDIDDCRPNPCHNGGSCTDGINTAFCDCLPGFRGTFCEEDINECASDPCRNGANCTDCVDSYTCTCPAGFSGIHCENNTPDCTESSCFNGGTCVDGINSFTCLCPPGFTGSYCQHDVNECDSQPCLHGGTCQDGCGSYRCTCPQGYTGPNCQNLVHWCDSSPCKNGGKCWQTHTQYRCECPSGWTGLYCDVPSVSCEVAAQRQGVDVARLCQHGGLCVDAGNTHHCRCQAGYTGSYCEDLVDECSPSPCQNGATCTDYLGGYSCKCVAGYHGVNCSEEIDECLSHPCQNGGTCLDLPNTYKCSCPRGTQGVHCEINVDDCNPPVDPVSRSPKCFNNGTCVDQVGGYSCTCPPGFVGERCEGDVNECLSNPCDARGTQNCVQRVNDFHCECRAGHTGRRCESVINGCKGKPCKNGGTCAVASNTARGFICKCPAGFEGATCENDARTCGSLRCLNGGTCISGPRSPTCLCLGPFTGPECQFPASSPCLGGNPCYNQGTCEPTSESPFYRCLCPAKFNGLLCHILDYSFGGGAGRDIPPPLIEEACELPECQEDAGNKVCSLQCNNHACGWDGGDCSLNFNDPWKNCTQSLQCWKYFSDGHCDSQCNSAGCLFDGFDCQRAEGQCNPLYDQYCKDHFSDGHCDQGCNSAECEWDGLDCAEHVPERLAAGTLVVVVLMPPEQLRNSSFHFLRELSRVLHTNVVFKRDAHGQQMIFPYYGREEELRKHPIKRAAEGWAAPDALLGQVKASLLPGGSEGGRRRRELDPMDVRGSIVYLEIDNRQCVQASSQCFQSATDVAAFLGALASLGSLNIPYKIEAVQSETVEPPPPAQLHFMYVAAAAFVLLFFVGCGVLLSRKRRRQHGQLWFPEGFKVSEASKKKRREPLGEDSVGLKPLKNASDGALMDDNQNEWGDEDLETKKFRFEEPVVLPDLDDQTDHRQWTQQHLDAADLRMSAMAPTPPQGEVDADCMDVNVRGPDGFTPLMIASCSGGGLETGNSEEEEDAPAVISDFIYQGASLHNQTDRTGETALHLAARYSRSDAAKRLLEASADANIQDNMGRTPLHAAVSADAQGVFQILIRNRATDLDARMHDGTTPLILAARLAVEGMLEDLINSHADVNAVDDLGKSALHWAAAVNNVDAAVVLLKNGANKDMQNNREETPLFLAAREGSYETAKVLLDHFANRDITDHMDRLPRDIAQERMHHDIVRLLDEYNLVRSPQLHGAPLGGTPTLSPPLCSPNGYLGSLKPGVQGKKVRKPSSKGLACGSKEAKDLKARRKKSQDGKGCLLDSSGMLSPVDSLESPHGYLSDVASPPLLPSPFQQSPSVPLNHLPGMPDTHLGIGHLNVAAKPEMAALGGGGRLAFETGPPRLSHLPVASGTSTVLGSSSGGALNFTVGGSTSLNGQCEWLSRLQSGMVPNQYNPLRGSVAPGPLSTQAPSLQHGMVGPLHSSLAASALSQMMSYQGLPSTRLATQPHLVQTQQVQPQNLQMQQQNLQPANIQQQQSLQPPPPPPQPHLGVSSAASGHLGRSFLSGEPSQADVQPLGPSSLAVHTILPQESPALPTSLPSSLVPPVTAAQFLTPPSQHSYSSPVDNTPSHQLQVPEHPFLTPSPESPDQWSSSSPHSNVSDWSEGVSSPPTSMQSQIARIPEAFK
Sequence of Neurogenic locus notch homolog protein 1 (Mus musculus) (Q01705 whole entry, the tested form may be a part): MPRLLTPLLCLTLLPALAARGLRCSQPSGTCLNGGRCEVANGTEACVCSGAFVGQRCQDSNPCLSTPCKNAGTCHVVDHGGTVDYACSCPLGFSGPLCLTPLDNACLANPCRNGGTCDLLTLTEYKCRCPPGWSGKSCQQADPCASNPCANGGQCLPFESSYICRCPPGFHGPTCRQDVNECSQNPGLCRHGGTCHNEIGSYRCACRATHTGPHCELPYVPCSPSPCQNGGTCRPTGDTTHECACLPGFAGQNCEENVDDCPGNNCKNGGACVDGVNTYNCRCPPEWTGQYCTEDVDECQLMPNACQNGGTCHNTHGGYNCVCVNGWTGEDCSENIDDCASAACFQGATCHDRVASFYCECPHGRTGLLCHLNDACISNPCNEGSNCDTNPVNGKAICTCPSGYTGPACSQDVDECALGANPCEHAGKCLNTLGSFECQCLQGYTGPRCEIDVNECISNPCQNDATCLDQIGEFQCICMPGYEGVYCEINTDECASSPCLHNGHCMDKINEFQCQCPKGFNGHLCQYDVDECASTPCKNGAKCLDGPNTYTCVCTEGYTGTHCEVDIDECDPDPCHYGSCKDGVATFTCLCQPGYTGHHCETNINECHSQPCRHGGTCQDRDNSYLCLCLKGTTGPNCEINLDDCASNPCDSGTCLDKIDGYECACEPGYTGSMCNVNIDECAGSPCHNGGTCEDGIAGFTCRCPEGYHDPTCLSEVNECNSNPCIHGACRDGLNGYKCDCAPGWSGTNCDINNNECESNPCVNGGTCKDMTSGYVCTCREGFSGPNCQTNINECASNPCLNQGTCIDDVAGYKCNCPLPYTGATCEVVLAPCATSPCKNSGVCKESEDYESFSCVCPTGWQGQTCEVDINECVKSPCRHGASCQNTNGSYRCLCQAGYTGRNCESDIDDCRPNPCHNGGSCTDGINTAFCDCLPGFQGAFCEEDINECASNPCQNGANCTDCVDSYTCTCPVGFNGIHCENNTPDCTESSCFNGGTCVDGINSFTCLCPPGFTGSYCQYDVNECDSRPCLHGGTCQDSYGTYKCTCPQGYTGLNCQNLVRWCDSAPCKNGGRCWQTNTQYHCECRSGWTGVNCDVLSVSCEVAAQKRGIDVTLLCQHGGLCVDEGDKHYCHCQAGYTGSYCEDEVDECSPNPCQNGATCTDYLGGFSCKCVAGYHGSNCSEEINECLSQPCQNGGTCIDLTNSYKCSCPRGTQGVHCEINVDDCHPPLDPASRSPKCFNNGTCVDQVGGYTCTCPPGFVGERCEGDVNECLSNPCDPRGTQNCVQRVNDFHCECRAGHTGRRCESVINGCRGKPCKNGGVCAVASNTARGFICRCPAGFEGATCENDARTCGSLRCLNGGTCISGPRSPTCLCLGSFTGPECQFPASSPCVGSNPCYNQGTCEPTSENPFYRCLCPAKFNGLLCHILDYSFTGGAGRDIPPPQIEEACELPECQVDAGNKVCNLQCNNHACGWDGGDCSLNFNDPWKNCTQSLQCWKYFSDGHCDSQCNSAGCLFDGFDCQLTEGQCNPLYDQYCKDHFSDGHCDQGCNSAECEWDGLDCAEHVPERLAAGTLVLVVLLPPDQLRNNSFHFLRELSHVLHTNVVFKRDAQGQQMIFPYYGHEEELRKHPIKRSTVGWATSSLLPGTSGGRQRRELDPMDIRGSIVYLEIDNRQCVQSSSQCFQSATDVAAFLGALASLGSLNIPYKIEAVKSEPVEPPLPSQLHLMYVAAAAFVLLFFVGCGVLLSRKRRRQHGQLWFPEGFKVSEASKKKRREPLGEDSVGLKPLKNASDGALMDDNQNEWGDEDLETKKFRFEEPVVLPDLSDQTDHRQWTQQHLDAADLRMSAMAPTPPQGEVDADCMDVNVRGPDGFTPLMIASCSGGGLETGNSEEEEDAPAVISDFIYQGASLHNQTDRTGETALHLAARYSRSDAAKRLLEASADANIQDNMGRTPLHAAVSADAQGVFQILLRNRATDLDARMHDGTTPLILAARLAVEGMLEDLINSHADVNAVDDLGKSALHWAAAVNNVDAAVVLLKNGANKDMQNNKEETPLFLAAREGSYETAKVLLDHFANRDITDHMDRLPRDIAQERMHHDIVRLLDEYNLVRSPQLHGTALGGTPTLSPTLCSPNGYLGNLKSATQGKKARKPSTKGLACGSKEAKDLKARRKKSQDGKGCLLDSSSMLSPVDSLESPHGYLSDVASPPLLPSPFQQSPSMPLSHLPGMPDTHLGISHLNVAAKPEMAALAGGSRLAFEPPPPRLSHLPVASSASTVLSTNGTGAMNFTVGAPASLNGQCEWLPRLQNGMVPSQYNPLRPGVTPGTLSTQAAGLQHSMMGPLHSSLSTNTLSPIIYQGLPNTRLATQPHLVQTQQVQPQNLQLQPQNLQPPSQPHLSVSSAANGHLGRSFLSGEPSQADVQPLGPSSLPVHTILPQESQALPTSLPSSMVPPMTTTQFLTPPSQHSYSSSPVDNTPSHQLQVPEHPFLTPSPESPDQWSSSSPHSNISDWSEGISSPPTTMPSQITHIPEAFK
Sequence of Neurogenic locus notch homolog protein 1 (Q01705 whole entry, the tested form may be a part): as above

In the case of CO[C@@H]1C[C@H](O[C@H]2CC[C@@]3(C)[C@H](CC[C@@H]4[C@@H]3CC[C@]3(C)[C@@H](C5=CC(=O)OC5)[C@@H](OC(C)=O)C[C@]43O)C2)O[C@H](C)[C@@H]1O, the IC50 ([1]; read-out: IC50) is reported as 2.7 µM.

Compound CO[C@@H]1C[C@H](O[C@H]2CC[C@@]3(C)[C@H](CC[C@@H]4[C@@H]3CC[C@]3(C)[C@@H](C5=CC(=O)OC5)CC[C@]43O)C2)O[C@H](C)[C@@H]1O has an IC50 ([1]; read-out: IC50) of 4.2 µM.

In the case of CO[C@@H]1C[C@H](O[C@H]2CC[C@@]3(C)[C@H](CC[C@]4(O)[C@@H]3CC[C@]3(C)[C@@H](C5=CC(=O)OC5)CC[C@@]34O)C2)O[C@H](C)[C@@H]1O, the IC50 ([1]; ls174t) is reported as “Not Active”.

CO[C@H]1C[C@H](O[C@H]2CC[C@@]3(C)[C@H](CC[C@@H]4[C@@H]3CC[C@]3(C)[C@@H](C5=CC(=O)OC5)CC[C@]43O)C2)O[C@@H](O)[C@@H]1O showed an IC50 ([1]; read-out: IC50) of 2.7 µM.

In the case of CO[C@@H]1C[C@H](O[C@H]2CC[C@@]3(C)[C@H](CC[C@@H]4[C@@H]3CC[C@]3(C)C(C5=CC(=O)OC5)=CC[C@]43O)C2)O[C@H](C)[C@@H]1O, the IC50 ([1]; ls174t) is reported as “Not Active”.

CO[C@H]1C[C@H](O[C@H]2CC[C@@]3(C)[C@H](CC[C@@H]4[C@@H]3CC[C@]3(C)[C@@H](C5=CC(=O)OC5)[C@@H](O)C[C@]43O)C2)O[C@@H](C)[C@@H]1O gave an IC50 ([1]; read-out: IC50) of 2.5 µM.

With C[C@]12CC[C@H](O)C[C@H]1CC[C@@H]1[C@@H]2CC[C@]2(C)[C@@H](C3=CC(=O)OC3)CC[C@]12O [DIGITOXIGENIN] the IC50 ([1]; ls174t) was “Not Active”.

For CO[C@H]1C[C@H](O[C@H]2CC[C@@]3(C)[C@H](CC[C@@H]4[C@@H]3CC[C@]3(C)[C@@H](C5=CC(=O)OC5)[C@@H](OC(C)=O)C[C@]43O)C2)O[C@@H](C)[C@@H]1O [OLEANDRIN], the inhibition [2] was “Active”, the Activity (HPBALL [3]) was “Active” and the inhibition [4] was “Dose-dependent effect”. For the same compound, the Activity (HPBALL [5]) was “inactive”, the inhibition (LS174T) was “Dose-dependent effect” and the IC50 (HEK293) was 0.028 µM. The Activity (HPBALL [6]) was “Active”, the inhibition [7] was “Dose-dependent effect” and the IC50 ([1]; read-out: IC50) was 0.12 µM. The inhibition [8] was “inactive”, the inhibition [9] was “Dose-dependent effect” and the inhibition [10] was “Active”. The IC50 (HPBALL [11]) was 0.014 µM, the inhibition [12] was “Active” and the inhibition [13] was “inactive”.
